CHO parental Ca – counter-screen: ATP calcium response change in parental CHO cells. parental CHO-K1, ATP-induced calcium, Fluo-8 fluorescence. 330,000 compounds, 0.63% hits. inhibition, % at 5.6 µM. AID 463079;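 active = inhibition above that plate's mean sample inhibition plus 3 SD, cut at about 26% in these data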;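 also: 0% = ATP-challenged DMSO wells and 100% = DMSO wells without ATP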
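Measured by: calcium-sensitive Fluo-8 fluorescence / Test system: CHO parental line / Controls: ATP-challenged DMSO wells low, unchallenged DMSO wells high / Measure: % inhibition / Compound: single nominal dose of 5.6 µM per compound / Replicates: single well per compound, no replicates / Reagent: ATP as calcium-mobilizing challenge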
OX1R antag-1 – antagonists of human orexin 1 receptor (OX1R) | O43613 | OX1R-expressing cells, FRET antagonist read-out | inhibition, % at 6.6 µM | 330,000 compounds, 1.8% hits | AID 485270; in the data active = inhibition mostly above about 38%, no sharp cut-off; inactive = mostly below about 40%;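 also: 0% = agonist challenge alone and 100% = reference antagonist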
Target sequence (O43613 whole entry, looked up): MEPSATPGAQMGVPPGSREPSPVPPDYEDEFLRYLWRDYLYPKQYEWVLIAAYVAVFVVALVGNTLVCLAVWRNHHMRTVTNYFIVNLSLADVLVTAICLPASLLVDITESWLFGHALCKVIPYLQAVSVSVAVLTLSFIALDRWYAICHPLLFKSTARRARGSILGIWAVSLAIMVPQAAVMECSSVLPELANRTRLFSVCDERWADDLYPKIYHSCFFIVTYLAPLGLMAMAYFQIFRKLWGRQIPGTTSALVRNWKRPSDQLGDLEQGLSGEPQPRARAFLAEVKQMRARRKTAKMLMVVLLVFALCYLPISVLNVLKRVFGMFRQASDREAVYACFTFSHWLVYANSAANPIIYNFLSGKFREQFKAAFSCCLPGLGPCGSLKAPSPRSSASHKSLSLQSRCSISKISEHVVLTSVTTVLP
OX1R antag-2 – antagonists of human orexin 1 receptor; 330,000 compounds, 0.43% hits; O43613; inhibition, % at 5 µM; CHO/OX1R cells, Fluo-8 calcium fluorescence, orexin A;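 active = inhibition above its plate's threshold, mean inhibition of all tested compounds on the plate plus 3 SD, cut at about 37% in these data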;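 also: 0% = orexin A challenge wells and 100% = SB-334867-A antagonist wells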
TAAR1 antag – antagonists of human TAAR1; Q96RJ0; CHO RD-HGA16 TAAR1, Fluo-8 calcium fluorescence, antagonist; inhibition, % at 3 µM; 360,000 compounds, 1.5% hits;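 active = inhibition above a per-plate cutoff, the mean inhibition of test compounds on that plate plus 3 SD, cut at about 49% in these data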;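 also: 0% = DMSO plus EC80 beta-PEA response and 100% = DMSO alone without agonist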
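Assay system: RD-HGA16 CHO cells with stable hTAAR1 and Gα16 / Reagent: EC80 β-phenethylamine stimulus / Doses: 3 µM, single point / Timing: dye loading 75 min at 37 °C, then 30 min room temperature / Measured by: Fluo-8 intracellular calcium dye fluorescence, real-time kinetic reads / Controls: vehicle wells and EC80 agonist wells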
GPR7 antagonist – human neuropeptides B/W receptor 1 antagonism; GPR7-expressing cells, fluorescence antagonist assay; 290,000 compounds, 1.1% hits; AID 1861; inhibition, % at 4.4 µM; in the data active = inhibition above about 16%, passing the limit was not always enough;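 also: cells stimulated with the agonist NPW; 0% = agonist with vehicle and 100% = vehicle without agonist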
TAAR1 agonist – agonists of human TAAR1; Q96RJ0; CHO RD-HGA16 TAAR1, Fluo-8 calcium fluorescence; vehicle wells 0%, saturating PEA agonist 100%; activation, % at 3 µM; 360,000 compounds, 0.99% hits;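 active = activation above the mean activation of all test compounds in the run plus 3 SD, cut at about 38% in these data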
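Assay system – CHO-derived RD-HGA16 cells with stable Gα16 and human TAAR1 · Compound dosing – one-point dosing at 3 µM (nominal) · Incubation – 17-24 h seeding, 75 min 37 °C dye, 30 min RT · Measured by – kinetic Fluo-8 calcium fluorescence · Control set – DMSO vehicle as 0%, PEA at EC100 as 100% · Repeats – single well for each compound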
The depositor's hits bear a star. The list is not random: actives were taken first. Their share in the collection is about 4.5%.

Screening O=c1cc(-c2ccccc2Cl)oc2c(NS(=O)(=O)c3cc(Cl)cc(Cl)c3O)ccc(O)c12 returned CHO parental Ca 75*, OX1R antag-1 70*, OX1R antag-2 43 and GPR7 antagonist 13.
For O=C(Nc1ncccn1)c1ccc(Cl)c([N+](=O)[O-])c1 the results were CHO parental Ca 1, OX1R antag-1 26*, OX1R antag-2 -11, TAAR1 antag 6, GPR7 antagonist -7 and TAAR1 agonist 2.
`CCN(CC)S(=O)(=O)c1cccc(NC(=O)c2ccc(SC)cc2OC)c1` gave CHO parental Ca -7, OX1R antag-1 33, OX1R antag-2 1, TAAR1 antag 52*, GPR7 antagonist -7 and TAAR1 agonist 5.
Screening C=CCN1C(=O)c2ccc(C(=O)N(C)CC(=O)Nc3ccc(OCC)c(OCC)c3)cc2C1=O returned CHO parental Ca 39*, OX1R antag-1 27, OX1R antag-2 -5, TAAR1 antag -19 and TAAR1 agonist 1.
For Cc1cc(CN(C)Cc2ccc(OCC(O)CN(C)Cc3ccccc3)cc2)on1 (centres undefined) the results were CHO parental Ca -13, OX1R antag-1 7, OX1R antag-2 -31, TAAR1 antag -10, GPR7 antagonist 14 and TAAR1 agonist 5.
`COc1cc(C(=O)Nc2cccc(-n3cnnn3)c2)cc(Cl)c1OC` gave CHO parental Ca -16, OX1R antag-1 10, OX1R antag-2 -21, TAAR1 antag 28, GPR7 antagonist 9 and TAAR1 agonist 12.
For O=C(CNC(=O)c1ccc(Br)cc1)NCC(=O)OCC(=O)c1ccc(F)cc1 the results were TAAR1 antag -22, GPR7 antagonist -3 and TAAR1 agonist 0.
For COc1ccccc1CC(=O)Nc1ccc(OC)c(OC)c1 the results were CHO parental Ca -1, OX1R antag-1 15, OX1R antag-2 -9, TAAR1 antag 0, GPR7 antagonist -11 and TAAR1 agonist 5.
Screening O=C(N[C@H](C(=O)N1CCC[C@H]1C(=O)NCCc1ccccc1Cl)C1CCCCC1)c1ccc(Cl)c(Cl)c1 returned TAAR1 antag -1 and TAAR1 agonist 4.
`CC(=O)c1ccc(N=Nc2c(C)[nH][nH]c2=O)cc1` gave CHO parental Ca -29, OX1R antag-1 43, OX1R antag-2 -11, TAAR1 antag -5 and TAAR1 agonist 4.
Cc1ccc(NC(=O)COC(=O)c2ccc(-n3cccn3)cc2)cc1C was read as CHO parental Ca -2, OX1R antag-1 -3, OX1R antag-2 6, TAAR1 antag -2 and TAAR1 agonist 5.
Screening COc1ccc(COC(=O)CCNC(=O)c2ccc(Cl)cc2)cc1 returned CHO parental Ca -9, OX1R antag-1 53*, OX1R antag-2 -11, TAAR1 antag 1 and TAAR1 agonist -2.
`Cc1ccc(Cn2c(O)c(N=O)c3ccccc32)cc1` gave CHO parental Ca -9, OX1R antag-1 24, OX1R antag-2 -15, TAAR1 antag -6, GPR7 antagonist 1 and TAAR1 agonist 3.
CN1CCN(C(c2cccnc2)c2ccc3cccnc3c2O)CC1 (centres undefined) was read as CHO parental Ca -30, OX1R antag-1 -4, OX1R antag-2 -10 and GPR7 antagonist -6.
For CCOC(=O)c1ccc(NC(=O)c2ccc(NC(=O)c3ccccc3)cc2)cc1 the results were CHO parental Ca -10, OX1R antag-1 10, OX1R antag-2 -21, TAAR1 antag 17, GPR7 antagonist -12 and TAAR1 agonist -2.
Cc1nc2ccc(NS(=O)(=O)c3ccc4c(c3)OCCO4)cc2s1 was read as CHO parental Ca 31, OX1R antag-1 27, OX1R antag-2 45*, TAAR1 antag 5, GPR7 antagonist 15 and TAAR1 agonist 18.
Cc1cccc(C)c1NC(=O)CN(c1ccccn1)S(=O)(=O)c1ccccc1 was read as CHO parental Ca 25*, OX1R antag-1 16, OX1R antag-2 -15, TAAR1 antag 6, GPR7 antagonist -9 and TAAR1 agonist 1.
Cc1ccc(Nc2nc(NCc3ccccc3)nc3ccsc23)c(C)c1 was read as TAAR1 antag 88* and TAAR1 agonist 29.
Screening O=C1C2CC=CCC2C(=O)N1c1ccc(NCCc2ccc(Cl)cc2)c([N+](=O)[O-])c1 (centres undefined) returned CHO parental Ca -7, OX1R antag-1 15, OX1R antag-2 -3, TAAR1 antag 5, GPR7 antagonist 1 and TAAR1 agonist 1.
Screening O=c1[nH]c(/C=C\c2cccnc2)c([N+](=O)[O-])c(=O)[nH]1 returned CHO parental Ca 5, OX1R antag-1 54*, OX1R antag-2 1, TAAR1 antag 0, GPR7 antagonist -11 and TAAR1 agonist 13.
CSc1ccc(Cl)c(C(=O)NCCOc2cc(C(C)C)ccc2C)c1 was read as CHO parental Ca -1, OX1R antag-1 20, OX1R antag-2 -22, TAAR1 antag 49*, GPR7 antagonist -2 and TAAR1 agonist 5.
`COc1ccc2sc(NC(=O)NC(=O)c3c(Cl)cccc3Cl)nc2c1` gave CHO parental Ca 0, OX1R antag-1 9, OX1R antag-2 -23, TAAR1 antag 0, GPR7 antagonist 20* and TAAR1 agonist 4.
`CCOC(=O)CNC(=O)CSc1nc(C(C)C)nc2c1cnn2-c1ccccc1` gave TAAR1 antag -17 and TAAR1 agonist 1.
CCCCNC(=S)N1CCN(CC)CC1 was read as CHO parental Ca 4, OX1R antag-1 6, OX1R antag-2 7, TAAR1 antag -35, GPR7 antagonist -5 and TAAR1 agonist 39*.
Cc1nc2nc[nH]n2c(=O)c1NS(=O)(=O)c1ccc(F)cc1 was read as CHO parental Ca 1, OX1R antag-1 8, OX1R antag-2 0, TAAR1 antag 9, GPR7 antagonist -6 and TAAR1 agonist 6.
`Cn1cc2cccc([N+](=O)[O-])c2n1` gave CHO parental Ca -1, OX1R antag-1 74*, OX1R antag-2 0, TAAR1 antag 8, GPR7 antagonist 1 and TAAR1 agonist 1.
Screening COC(=O)c1ccc2cc(OC)cc([N+](=O)[O-])c2n1 returned TAAR1 antag -8 and TAAR1 agonist 1.
For CCN1C(=O)/C(=C/N2CCc3ccccc32)SC1=S the results were CHO parental Ca -11, OX1R antag-1 3, OX1R antag-2 -10 and GPR7 antagonist 11.

Compound activity as filed in PubChem.
